From ChEMBL document CHEMBL4732101, “Novel quinolone-based potent and selective HDAC6 inhibitors: Synthesis, molecular modeling studies and biological investigation” (Eur J Med Chem, 2021)
Calls of active or inactive are those of the source. No cut-off for these calls is given here.

How the values were obtained:
U-937 [1] = test: Cytotoxicity against human U-937 cells assessed as reduction in cell proliferation at 50 uM measured after 48 hrs by MTT assay relative to control; type: functional; parameters: scale not given: the % may be the effect or the level left
Summary of the method: (§1)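 U937 cells grown in RPMI-1640 with 10% FBS, 2 mM L-glutamine and penicillin-streptomycin. 2.5×10^4 cells/well treated in triplicate at 50, 25, 10, 5 and 1 µM for 12, 24 or 48 h. MTT 0.5 mg/ml added for 3 h, plate centrifuged 5 min at 1200 rpm, crystals dissolved in isopropanol, A570 read. IC50 derived from the concentration series.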

HCT-116 [2] = test: Cytotoxicity against human HCT-116 cells assessed as reduction in cell proliferation at 10 uM measured after 48 hrs by MTT assay relative to control; type: functional; parameters: scale not given: the % may be the effect or the level left
Summary of the method: (§2)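 HCT-116 cells grown in DMEM with 10% FBS, 2 mM L-glutamine and antibiotics. 2.5×10^4 cells/well treated in triplicate at 50, 25, 10, 5 and 1 µM for 12, 24 or 48 h. Then MTT 0.5 mg/ml for 3 h, supernatant removed, formazan dissolved in isopropanol, absorbance read at 570 nm. IC50 derived from the concentration series.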

U-937 [3] = test: Induction of apoptosis in human U-937 cells assessed as increase in PARP cleavage at 10 uM measured after 24 hrs by Western blot analysis; type: functional, cell-based
Summary of the method: (§3)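 HCT-116 or U937 cells treated at 10 µM for 12 and 24 h. […] Western blot used 40 µg total protein or 5 µg acid-extracted histone. Blots probed for cleaved PARP, acetylated tubulin, H3K9/14ac and Hsp90(AcLys294), normalized to GAPDH or H4. Compared with control cells by one-way ANOVA and Dunnett's test.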

[4] = target: T1, Protein deacetylase HDAC6 (Homo sapiens) (UniProt Q9UBN7); test: Inhibition of HDAC6 in human U-937 cells assessed as increase in Hsp90(AcLys294) acetylation at 10 uM measured after 12 to 24 hrs by Western blot analysis; type: cell-based; conditions: time 12-24 hrs; summary of the method: as §3
T1 sequence (whole entry): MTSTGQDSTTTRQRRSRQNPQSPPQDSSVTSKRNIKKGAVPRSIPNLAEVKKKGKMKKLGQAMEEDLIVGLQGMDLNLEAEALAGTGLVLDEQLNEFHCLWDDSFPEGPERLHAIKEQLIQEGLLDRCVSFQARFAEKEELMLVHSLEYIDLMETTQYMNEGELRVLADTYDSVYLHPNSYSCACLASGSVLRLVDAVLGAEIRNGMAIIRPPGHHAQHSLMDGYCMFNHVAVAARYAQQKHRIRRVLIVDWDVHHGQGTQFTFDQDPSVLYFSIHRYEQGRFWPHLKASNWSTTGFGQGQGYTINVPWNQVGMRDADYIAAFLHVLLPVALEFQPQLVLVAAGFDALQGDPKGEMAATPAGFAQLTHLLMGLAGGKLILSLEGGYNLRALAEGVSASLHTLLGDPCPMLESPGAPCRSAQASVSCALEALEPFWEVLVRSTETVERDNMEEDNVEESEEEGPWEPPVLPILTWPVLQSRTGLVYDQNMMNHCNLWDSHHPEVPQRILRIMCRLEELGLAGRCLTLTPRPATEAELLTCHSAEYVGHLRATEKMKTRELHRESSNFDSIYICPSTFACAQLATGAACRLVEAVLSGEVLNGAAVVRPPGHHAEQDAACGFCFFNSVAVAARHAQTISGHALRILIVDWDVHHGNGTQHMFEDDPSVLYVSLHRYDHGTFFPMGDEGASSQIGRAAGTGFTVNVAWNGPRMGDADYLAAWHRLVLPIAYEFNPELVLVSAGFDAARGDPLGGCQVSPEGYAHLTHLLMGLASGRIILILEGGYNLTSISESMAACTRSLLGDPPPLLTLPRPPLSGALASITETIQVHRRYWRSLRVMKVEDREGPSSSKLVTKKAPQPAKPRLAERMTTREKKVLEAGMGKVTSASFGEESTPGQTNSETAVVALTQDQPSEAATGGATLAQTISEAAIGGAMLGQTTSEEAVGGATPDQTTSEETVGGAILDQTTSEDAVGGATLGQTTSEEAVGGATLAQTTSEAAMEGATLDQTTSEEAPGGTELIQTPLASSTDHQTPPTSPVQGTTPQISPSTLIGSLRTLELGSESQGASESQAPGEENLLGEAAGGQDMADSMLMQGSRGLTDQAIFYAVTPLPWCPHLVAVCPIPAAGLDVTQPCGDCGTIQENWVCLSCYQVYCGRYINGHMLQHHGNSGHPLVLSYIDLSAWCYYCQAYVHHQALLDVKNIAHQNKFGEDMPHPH

[5] = Inhibition of HDAC1/2/3/8 in human HCT-116 cells assessed as increase in H3K9/14 acetylation at 10 uM measured after 12 to 24 hrs by Western blot analysis relative to control; type: cell-based; conditions: hct-116, 10 µM, time 12-24 hrs; summary of the method: as §3
HCT-116 [6] = test: Induction of apoptosis in human HCT-116 cells assessed as increase in PARP cleavage at 10 uM measured after 24 hrs by Western blot analysis; type: functional, cell-based; summary of the method: as §3
HCT-116 [7] = test: Cytotoxicity against human HCT-116 cells assessed as reduction in cell viability measured after 12 hrs by MTT assay; type: functional, cell-based; conditions: HCT-116, 12 h; summary of the method: as §2
[8] = target: T1, Protein deacetylase HDAC6 (Homo sapiens); test: Inhibition of HDAC6 in human U-937 cells assessed as increase in alpha-tubulin acetylation at 10 uM measured after 12 to 24 hrs by Western blot analysis relative to control; type: cell-based; conditions: time 12-24 hrs; summary of the method: as §3
U-937 [9] = test: Cytotoxicity against human U-937 cells assessed as reduction in cell viability measured after 48 hrs by MTT assay; type: functional, cell-based; conditions: U-937, 48 h; summary of the method: as §1
HCT-116 [10] = test: Cytotoxicity against human HCT-116 cells assessed as reduction in cell proliferation at 10 uM measured after 24 hrs by MTT assay relative to control; type: functional; parameters: scale not given: the % may be the effect or the level left; summary of the method: as §2
HCT-116 [11] = test: Cytotoxicity against human HCT-116 cells assessed as reduction in cell proliferation at 25 uM measured after 48 hrs by MTT assay relative to control; type: functional; parameters: scale not given: the % may be the effect or the level left; conditions: time 12 hrs, in the assay text read “after 12 hrs” for “after 48 hrs”; summary of the method: as §2
Histone deacetylase 8 = target: T2, Histone deacetylase 8 (Homo sapiens, UniProt Q9BY41); test: Inhibition of recombinant human HDAC8 using Fluor-de-Lys as substrate measured after 1 hr by fluorescence assay
T2 sequence (Q9BY41 whole entry): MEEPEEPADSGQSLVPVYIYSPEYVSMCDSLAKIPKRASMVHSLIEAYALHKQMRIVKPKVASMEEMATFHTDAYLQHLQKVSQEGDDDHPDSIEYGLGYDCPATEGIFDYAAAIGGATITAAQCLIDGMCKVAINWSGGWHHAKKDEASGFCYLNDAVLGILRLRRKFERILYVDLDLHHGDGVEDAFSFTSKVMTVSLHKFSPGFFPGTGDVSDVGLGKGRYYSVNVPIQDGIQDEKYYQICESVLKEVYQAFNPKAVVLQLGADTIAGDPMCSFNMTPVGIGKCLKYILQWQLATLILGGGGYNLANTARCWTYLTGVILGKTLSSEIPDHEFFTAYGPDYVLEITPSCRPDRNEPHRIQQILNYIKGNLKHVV

[12] = Inhibition of HDAC1/2/3/8 in human U-937 cells assessed as increase in H3K9/14 acetylation at 10 uM measured after 12 to 24 hrs by Western blot analysis; type: cell-based; conditions: u-937, 10 µM, time 12-24 hrs; summary of the method: as §3
[13] = Cytotoxicity against human PBMC cells assessed as reduction in cell viability at 45 uM measured after 24 to 48 hrs by GUAVA easyCyte cytometric method; type: cell-based; conditions: time 24-48 hrs
Summary of the method: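 PBMCs seeded at 1.5 x10^6/mL in complete medium and exposed to 15, 45 or 90 µM test compound, or DMSO vehicle, for 24 h and 48 h. Percentage of viable cells determined by flow cytometry with ViaCount reagent.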

HCT-116 [14] = test: Cytotoxicity against human HCT-116 cells assessed as reduction in cell viability measured after 24 hrs by MTT assay; type: functional, cell-based; conditions: HCT-116, 24 h; summary of the method: as §2
[15] = target: T1, Protein deacetylase HDAC6 (Homo sapiens); test: Inhibition of HDAC6 in human HCT-116 cells assessed as increase in Hsp90(AcLys294) acetylation at 10 uM measured after 12 to 24 hrs by Western blot analysis; type: cell-based; conditions: time 12-24 hrs; summary of the method: as §3
[16] = target: T1, Protein deacetylase HDAC6 (Homo sapiens); test: Inhibition of HDAC6 in human HCT-116 cells assessed as increase in alpha-tubulin acetylation at 10 uM measured after 12 to 24 hrs by Western blot analysis relative to control; type: cell-based; conditions: time 12-24 hrs; summary of the method: as §3
HCT-116 [17] = test: Cytotoxicity against human HCT-116 cells assessed as reduction in cell viability measured after 48 hrs by MTT assay; type: functional, cell-based; conditions: HCT-116, 48 h; summary of the method: as §2

SMILES: CCN(CC)Cc1ccc(Cn2c(=O)c(OCc3ccc(C(=O)NO)cc3)c(-c3ccccc3)c3ccccc32)cc1
- Activity (U-937 [1]): 60%
- Activity (HCT-116 [2]): 90%
- Activity (U-937 [3]): Active
- inhibition [4]: inactive
- fold change (FC) [5]: 2
- Activity (HCT-116 [6]): Active
- IC50 (HCT-116 [7]): 13.5 µM
- fold change (FC) [8]: > 9
- IC50 (U-937 [9]): 40.6 µM
- Activity (HCT-116 [10]): 50%
- Activity (HCT-116 [11]): 80%
- IC50 (Histone deacetylase 8): 0.55 µM
- Kapp (Histone deacetylase 8; human, 1 h): 0.36 µM
- inhibition (INH) [12]: Active
- Activity [13]: Toxic
- IC50 (HCT-116 [14]): 11.6 µM
- inhibition [15]: Active
- fold change (FC) [16]: > 9
- IC50 (HCT-116 [17]): 3.6 µM
